Reference: the M2OR odorant receptor database

Tests used:
Details in all cases: stereoisomer not certain
OR3A3 T48I L132F = tested on: T1, OR3A3 T48I L132F
T1 sequence (whole entry): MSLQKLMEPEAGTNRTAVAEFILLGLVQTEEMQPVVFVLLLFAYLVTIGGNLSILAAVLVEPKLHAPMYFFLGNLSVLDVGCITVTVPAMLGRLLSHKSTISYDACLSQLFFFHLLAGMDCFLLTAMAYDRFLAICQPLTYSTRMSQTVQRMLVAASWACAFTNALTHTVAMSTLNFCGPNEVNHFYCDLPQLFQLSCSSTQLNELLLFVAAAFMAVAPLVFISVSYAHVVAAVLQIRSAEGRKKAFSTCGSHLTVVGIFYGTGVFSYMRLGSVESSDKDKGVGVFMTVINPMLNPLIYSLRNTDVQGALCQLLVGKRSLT
Outline: (§1)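 Whether a receptor–molecule pair is responsive (active) rests on the original authors' judgment that its measured signal was statistically different from baseline. Pairs without that judgment are non-responsive (inactive). Sources used varied assay methods, commonly transient luciferase assays in mammalian cell lines.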

OR4A15 (Homo sapiens) = OR4A15 (Homo sapiens) (UniProt Q8NGL6)
Outline: as §1

OR4A16 (Homo sapiens) = target: T2, OR4A16 (Homo sapiens) (UniProt Q8NH70)
T2 sequence (whole entry): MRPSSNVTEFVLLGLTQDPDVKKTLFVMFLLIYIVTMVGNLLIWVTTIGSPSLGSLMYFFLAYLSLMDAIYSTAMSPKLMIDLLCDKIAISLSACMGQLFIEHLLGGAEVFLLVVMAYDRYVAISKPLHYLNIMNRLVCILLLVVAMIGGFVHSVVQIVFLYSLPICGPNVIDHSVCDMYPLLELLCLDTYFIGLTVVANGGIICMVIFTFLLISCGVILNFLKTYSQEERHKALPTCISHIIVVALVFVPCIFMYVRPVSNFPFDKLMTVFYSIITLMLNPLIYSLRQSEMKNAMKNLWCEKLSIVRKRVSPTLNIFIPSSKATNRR
Outline: as §1

OR4A47 (Homo sapiens) = target: T3, OR4A47 (Homo sapiens) (UniProt Q6IF82)
T3 sequence (whole entry): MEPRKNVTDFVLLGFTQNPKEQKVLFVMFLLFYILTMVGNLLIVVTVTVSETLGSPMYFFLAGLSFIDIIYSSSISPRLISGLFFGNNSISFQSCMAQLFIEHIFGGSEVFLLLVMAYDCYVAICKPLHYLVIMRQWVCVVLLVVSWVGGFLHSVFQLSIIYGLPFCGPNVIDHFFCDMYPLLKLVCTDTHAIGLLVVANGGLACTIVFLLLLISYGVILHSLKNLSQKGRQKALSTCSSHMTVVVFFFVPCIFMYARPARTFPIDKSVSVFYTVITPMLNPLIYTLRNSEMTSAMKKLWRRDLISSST
Outline: as §1

OR4A5 (Homo sapiens) = target: T4, OR4A5 (Homo sapiens) (UniProt Q8NH83)
T4 sequence (whole entry): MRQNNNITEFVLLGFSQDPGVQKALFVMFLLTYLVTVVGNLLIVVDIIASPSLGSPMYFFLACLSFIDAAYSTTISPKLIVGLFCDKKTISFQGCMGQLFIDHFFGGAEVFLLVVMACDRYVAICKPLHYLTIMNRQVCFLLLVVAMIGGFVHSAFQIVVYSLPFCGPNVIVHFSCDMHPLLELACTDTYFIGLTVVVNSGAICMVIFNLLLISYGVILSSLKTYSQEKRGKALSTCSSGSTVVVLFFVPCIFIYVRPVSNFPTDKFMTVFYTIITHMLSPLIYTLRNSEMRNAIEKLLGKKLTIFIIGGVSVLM
Outline: as §1

OR4B1 (Homo sapiens) = target: T5, OR4B1 (Homo sapiens) (UniProt Q8NGF8)
T5 sequence (whole entry): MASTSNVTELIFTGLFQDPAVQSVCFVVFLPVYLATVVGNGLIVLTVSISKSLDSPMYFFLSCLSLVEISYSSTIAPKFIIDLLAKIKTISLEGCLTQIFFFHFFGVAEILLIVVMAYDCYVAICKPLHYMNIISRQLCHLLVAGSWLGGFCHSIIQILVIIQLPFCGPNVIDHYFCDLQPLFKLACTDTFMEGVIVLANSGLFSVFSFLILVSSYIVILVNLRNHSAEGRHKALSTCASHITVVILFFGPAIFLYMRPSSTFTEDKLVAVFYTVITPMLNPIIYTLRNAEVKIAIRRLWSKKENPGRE
Outline: as §1

OR4C11 (Homo sapiens) = target: T6, OR4C11 (Homo sapiens) (UniProt Q6IEV9)
T6 sequence (whole entry): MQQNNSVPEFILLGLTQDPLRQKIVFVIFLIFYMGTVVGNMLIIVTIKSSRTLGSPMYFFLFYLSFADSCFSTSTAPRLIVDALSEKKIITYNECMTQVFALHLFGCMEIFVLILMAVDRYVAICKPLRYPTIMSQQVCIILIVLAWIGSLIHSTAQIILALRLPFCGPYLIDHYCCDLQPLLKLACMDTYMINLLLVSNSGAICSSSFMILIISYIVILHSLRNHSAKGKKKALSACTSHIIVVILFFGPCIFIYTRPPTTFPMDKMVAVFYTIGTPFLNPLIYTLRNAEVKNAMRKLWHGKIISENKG
Outline: as §1

OR4C12 (Homo sapiens) = OR4C12 (Homo sapiens) (UniProt Q96R67)
Outline: as §1

OR4C13 (Homo sapiens) = OR4C13 (Homo sapiens) (UniProt Q8NGP0)
Outline: as §1

OR4C16 (Homo sapiens) = target: T7, OR4C16 (Homo sapiens) (UniProt Q8NGL9)
T7 sequence (whole entry): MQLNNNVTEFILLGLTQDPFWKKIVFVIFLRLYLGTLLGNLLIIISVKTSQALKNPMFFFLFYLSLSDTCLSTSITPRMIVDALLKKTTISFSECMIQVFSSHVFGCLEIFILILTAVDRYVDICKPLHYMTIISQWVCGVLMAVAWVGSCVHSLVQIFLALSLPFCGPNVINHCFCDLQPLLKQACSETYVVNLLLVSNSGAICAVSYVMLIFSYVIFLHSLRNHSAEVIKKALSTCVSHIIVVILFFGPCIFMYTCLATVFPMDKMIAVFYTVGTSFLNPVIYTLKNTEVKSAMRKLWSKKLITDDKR
Outline: as §1

OR4C3 = tested on: OR4C3
Outline: as §1

OR4C45 (Homo sapiens) [1] = target: OR4C45 (Homo sapiens) (UniProt A6NMZ5)
Outline: as §1
Target sequence in this assay (A6NMZ5 whole entry): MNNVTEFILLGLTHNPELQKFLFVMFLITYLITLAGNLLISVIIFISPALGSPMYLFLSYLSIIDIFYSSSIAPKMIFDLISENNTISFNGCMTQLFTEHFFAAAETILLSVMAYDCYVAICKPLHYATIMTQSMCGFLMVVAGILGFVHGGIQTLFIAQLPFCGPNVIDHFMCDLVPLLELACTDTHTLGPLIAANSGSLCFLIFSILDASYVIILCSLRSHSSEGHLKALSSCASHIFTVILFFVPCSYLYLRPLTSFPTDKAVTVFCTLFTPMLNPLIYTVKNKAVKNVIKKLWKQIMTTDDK

OR4C46 (Homo sapiens) = OR4C46 (Homo sapiens) (UniProt A6NHA9)
Outline: as §1

OR4C5 (Homo sapiens) = OR4C5 (Homo sapiens) (UniProt Q8NGB2)
Outline: as §1

OR4C6 (Homo sapiens) = OR4C6 (Homo sapiens) (UniProt Q8NH72)
Outline: as §1

OR4C15 (Homo sapiens) = OR4C15 (Homo sapiens) (UniProt Q8NGM1)
Outline: as §1

OR4C3 (Homo sapiens) = OR4C3 (Homo sapiens) (UniProt Q8NH37)
Outline: as §1

OR4C45 (Homo sapiens) [2] = target: T8, OR4C45 (Homo sapiens) (UniProt A6NMZ5); remark: listed apart in the source
T8 sequence (whole entry): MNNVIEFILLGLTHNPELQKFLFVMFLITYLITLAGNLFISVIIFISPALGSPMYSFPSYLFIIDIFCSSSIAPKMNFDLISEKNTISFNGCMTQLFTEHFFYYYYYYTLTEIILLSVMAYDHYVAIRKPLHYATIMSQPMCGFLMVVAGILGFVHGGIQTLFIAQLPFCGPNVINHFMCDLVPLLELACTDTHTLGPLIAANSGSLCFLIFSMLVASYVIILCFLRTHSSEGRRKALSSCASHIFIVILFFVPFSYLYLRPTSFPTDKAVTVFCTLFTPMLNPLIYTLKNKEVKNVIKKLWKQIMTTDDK
Outline: as §1

OR3A4P (Homo sapiens) = target: T9, OR3A4P (Homo sapiens) (UniProt P47883)
T9 sequence (whole entry): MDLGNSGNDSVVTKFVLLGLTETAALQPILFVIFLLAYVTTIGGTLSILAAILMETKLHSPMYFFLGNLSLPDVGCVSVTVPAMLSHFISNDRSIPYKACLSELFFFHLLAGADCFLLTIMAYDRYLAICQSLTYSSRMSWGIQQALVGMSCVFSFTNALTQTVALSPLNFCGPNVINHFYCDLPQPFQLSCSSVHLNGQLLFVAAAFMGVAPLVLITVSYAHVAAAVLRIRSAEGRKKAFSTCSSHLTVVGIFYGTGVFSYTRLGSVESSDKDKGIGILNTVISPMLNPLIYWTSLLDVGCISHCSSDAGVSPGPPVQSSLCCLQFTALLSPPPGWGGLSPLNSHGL
Outline: as §1

OR4A8 (Homo sapiens) = OR4A8 (Homo sapiens) (UniProt P0C604)
Outline: as §1

Measured: odorant receptor agonist call

OR4C46 (Homo sapiens), sequence (A6NHA9 whole entry): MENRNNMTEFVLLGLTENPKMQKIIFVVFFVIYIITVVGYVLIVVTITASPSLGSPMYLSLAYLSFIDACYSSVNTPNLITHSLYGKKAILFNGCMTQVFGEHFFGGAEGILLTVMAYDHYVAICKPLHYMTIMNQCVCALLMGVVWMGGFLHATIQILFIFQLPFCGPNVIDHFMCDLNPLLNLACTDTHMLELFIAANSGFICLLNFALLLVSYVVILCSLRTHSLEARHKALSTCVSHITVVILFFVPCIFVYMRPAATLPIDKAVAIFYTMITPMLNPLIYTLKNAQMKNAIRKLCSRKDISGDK
OR4C3, sequence (as listed by the source): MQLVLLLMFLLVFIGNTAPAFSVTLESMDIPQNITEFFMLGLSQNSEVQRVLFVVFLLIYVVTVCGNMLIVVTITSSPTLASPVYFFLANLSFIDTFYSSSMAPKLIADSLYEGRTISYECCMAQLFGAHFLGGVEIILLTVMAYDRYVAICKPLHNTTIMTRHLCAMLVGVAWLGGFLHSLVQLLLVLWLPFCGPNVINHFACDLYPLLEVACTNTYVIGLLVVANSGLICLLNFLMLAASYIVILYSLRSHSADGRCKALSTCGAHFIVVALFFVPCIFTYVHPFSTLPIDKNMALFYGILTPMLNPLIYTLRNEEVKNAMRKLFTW
OR4C12 (Homo sapiens), sequence (Q96R67 whole entry): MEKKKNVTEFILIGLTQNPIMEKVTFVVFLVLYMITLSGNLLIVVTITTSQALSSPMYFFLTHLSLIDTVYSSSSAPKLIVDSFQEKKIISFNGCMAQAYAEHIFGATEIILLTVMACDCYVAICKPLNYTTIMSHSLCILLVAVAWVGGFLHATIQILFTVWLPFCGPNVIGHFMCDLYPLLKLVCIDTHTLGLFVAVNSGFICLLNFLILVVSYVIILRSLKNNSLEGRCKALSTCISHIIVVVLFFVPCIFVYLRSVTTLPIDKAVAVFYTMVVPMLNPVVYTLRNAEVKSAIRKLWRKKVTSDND
OR4C3 (Homo sapiens), sequence (Q8NH37 whole entry): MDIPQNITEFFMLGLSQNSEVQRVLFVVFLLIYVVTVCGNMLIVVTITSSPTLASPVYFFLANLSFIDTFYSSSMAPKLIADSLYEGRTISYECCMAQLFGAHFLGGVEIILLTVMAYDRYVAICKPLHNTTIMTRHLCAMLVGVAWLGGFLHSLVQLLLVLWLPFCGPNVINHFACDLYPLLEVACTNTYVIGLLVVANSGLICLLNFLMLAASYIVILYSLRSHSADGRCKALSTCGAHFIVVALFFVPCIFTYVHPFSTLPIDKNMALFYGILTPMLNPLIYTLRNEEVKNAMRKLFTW
OR4C13 (Homo sapiens), sequence (Q8NGP0 whole entry): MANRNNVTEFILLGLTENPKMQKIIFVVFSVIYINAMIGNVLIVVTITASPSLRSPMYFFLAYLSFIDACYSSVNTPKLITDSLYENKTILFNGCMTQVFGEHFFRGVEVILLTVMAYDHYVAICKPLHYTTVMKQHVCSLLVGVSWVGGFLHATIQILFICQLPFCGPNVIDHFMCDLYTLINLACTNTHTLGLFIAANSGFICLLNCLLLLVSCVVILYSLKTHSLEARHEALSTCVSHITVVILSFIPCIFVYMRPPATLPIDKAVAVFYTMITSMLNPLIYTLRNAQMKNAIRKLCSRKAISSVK
OR4A15 (Homo sapiens), sequence (Q8NGL6 whole entry): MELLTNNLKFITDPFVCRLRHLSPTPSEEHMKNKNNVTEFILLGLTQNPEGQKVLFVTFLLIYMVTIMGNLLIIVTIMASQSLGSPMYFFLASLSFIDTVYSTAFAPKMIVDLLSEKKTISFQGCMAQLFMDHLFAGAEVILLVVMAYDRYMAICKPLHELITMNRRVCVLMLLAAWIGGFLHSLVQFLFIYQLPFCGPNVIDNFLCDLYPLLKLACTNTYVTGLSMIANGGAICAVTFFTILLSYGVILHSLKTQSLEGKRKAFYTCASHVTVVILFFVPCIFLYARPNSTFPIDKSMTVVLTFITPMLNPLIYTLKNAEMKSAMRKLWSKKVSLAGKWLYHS
OR4C5 (Homo sapiens), sequence (Q8NGB2 whole entry): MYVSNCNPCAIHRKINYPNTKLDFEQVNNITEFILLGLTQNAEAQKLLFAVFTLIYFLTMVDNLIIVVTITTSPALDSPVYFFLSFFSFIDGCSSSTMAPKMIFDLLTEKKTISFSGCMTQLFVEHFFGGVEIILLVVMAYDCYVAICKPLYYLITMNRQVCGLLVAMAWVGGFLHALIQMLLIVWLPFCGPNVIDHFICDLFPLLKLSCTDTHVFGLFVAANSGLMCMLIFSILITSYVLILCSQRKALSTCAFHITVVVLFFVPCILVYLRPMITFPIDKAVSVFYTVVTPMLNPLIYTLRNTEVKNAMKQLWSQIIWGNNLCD
OR4C6 (Homo sapiens), sequence (Q8NH72 whole entry): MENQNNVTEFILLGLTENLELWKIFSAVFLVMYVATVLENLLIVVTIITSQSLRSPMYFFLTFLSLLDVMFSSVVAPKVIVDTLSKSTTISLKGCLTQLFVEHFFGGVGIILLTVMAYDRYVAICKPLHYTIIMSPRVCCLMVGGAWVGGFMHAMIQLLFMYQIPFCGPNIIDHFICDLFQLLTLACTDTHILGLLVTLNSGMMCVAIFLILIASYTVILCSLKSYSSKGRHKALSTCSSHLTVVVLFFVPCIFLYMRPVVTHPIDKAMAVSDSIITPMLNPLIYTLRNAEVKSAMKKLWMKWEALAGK
OR4C15 (Homo sapiens), sequence (Q8NGM1 whole entry): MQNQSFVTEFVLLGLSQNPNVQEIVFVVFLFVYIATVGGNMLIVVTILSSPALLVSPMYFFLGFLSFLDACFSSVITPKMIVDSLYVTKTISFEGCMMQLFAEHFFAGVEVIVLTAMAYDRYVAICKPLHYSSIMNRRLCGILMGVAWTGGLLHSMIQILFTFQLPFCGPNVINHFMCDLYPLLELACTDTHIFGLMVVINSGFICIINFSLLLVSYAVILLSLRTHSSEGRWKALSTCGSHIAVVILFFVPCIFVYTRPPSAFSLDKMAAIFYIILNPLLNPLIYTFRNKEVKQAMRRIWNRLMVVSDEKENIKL
OR4A8 (Homo sapiens), sequence (P0C604 whole entry): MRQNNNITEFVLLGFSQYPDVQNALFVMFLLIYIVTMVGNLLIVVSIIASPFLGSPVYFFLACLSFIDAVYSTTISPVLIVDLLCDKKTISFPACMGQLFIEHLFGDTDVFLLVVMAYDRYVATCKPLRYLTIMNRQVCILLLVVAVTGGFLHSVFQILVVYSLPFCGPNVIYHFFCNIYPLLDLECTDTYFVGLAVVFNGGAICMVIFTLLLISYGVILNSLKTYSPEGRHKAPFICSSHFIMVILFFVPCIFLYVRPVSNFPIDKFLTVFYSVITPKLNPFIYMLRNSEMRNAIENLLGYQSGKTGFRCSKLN

CCC1OC(=O)C(O)=C1C (centres undefined)
not listed: OR4C15 (Homo sapiens) | OR4C3 (Homo sapiens) | OR4C45 (Homo sapiens) [2] | OR3A4P (Homo sapiens) | OR4A8 (Homo sapiens)
inactive: all other assays above

CCCCCCC=CCCC=O
not listed: OR4C3 | OR4C45 (Homo sapiens) [1] | OR3A4P (Homo sapiens) | OR4A8 (Homo sapiens)
inactive: all other assays above

CC(C)=CCCC(C)=CCO
inactive: OR4C3

CCCCCC(S)C(C)CO (centres undefined)
active: OR4A16 (Homo sapiens)
not listed: OR3A3 T48I L132F | OR4C3 | OR4C45 (Homo sapiens) [1] | OR4A8 (Homo sapiens)
inactive: all other assays above

CCCCC(S)C(C)CO (centres undefined)
not listed: OR3A3 T48I L132F | OR4C3 | OR4C45 (Homo sapiens) [1] | OR4A8 (Homo sapiens)
inactive: all other assays above

CCC(S)C(C)CO (centres undefined)
not listed: OR3A3 T48I L132F | OR4C3 | OR4C45 (Homo sapiens) [1] | OR4A8 (Homo sapiens)
inactive: all other assays above

CCCCCC(=O)C(C)C(C)=O (centres undefined)
not listed: OR3A3 T48I L132F | OR4C3 | OR4C45 (Homo sapiens) [1] | OR4A8 (Homo sapiens)
inactive: all other assays above

CC1=C(O)C(=O)OC1C (centres undefined)
not listed: OR4C15 (Homo sapiens) | OR4C3 (Homo sapiens) | OR4C45 (Homo sapiens) [2] | OR3A4P (Homo sapiens) | OR4A8 (Homo sapiens)
inactive: all other assays above

CCC1OC(C)=C(O)C1=O (centres undefined)
not listed: OR4C15 (Homo sapiens) | OR4C3 (Homo sapiens) | OR4C45 (Homo sapiens) [2] | OR3A4P (Homo sapiens) | OR4A8 (Homo sapiens)
inactive: all other assays above

CC1=C(O)C(=O)C(C)O1 (centres undefined)
not listed: OR4C15 (Homo sapiens) | OR4C3 (Homo sapiens) | OR4C45 (Homo sapiens) [2] | OR3A4P (Homo sapiens) | OR4A8 (Homo sapiens)
inactive: all other assays above

CC1CCCCCCCCCCCCC(=O)C1 (centres undefined)
not listed: OR3A3 T48I L132F | OR4C3 | OR4C45 (Homo sapiens) [1] | OR3A4P (Homo sapiens)
inactive: all other assays above

CC(CO)CS (centres undefined)
not listed: OR3A3 T48I L132F | OR4C3 | OR4C45 (Homo sapiens) [1] | OR4A8 (Homo sapiens)
inactive: all other assays above

CC1=NC(C)C(C)S1 (centres undefined)
not listed: OR4C15 (Homo sapiens) | OR4C3 (Homo sapiens) | OR4C45 (Homo sapiens) [2] | OR3A4P (Homo sapiens) | OR4A8 (Homo sapiens)
inactive: all other assays above

CCCC(S)CCOC(C)=O (centres undefined)
not listed: OR4C15 (Homo sapiens) | OR4C3 (Homo sapiens) | OR4C45 (Homo sapiens) [2] | OR3A4P (Homo sapiens) | OR4A8 (Homo sapiens)
inactive: all other assays above

CC(=O)c1c(C)c([N+](=O)[O-])c(C(C)(C)C)c([N+](=O)[O-])c1C
not listed: OR3A3 T48I L132F | OR4C3 | OR4C45 (Homo sapiens) [1] | OR3A4P (Homo sapiens)
inactive: all other assays above

Cc1cnc(C)c(C)n1
not listed: OR4C15 (Homo sapiens) | OR4C3 (Homo sapiens) | OR4C45 (Homo sapiens) [2] | OR3A4P (Homo sapiens) | OR4A8 (Homo sapiens)
inactive: all other assays above
